Experiment [1] has as its target T1, Mitogen-activated protein kinase 15 (Homo sapiens) (UniProt Q8TD08).
T1 sequence (whole entry): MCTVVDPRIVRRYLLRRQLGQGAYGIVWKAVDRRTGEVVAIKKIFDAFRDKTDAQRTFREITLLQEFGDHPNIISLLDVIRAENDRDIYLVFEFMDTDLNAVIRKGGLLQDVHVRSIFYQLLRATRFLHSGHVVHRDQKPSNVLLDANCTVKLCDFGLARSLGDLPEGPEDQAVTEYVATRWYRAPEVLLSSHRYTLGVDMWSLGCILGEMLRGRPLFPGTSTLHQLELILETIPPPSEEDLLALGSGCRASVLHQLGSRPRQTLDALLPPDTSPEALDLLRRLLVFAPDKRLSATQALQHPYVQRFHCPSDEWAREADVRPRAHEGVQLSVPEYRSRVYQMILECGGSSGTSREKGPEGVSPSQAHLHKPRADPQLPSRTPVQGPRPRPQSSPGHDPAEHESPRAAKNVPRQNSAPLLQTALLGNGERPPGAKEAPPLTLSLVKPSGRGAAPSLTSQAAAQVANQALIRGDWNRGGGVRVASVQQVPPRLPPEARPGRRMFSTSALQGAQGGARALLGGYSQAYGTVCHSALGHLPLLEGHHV
The experiment is described as follows: Inhibition of ERK8 assessed as residual enzyme activity at 10 uM relative to untreated control. The gist of the method: (§1)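 Radiometric filter-binding assay at 21 °C for 30 min. Mix: 50 mM Tris/HCl pH 7.5, 0.1 mM EGTA, 0.1% 2-mercaptoethanol, 10 mM Mg acetate and [γ-33P]ATP (800 cpm/pmol) at 5 µM. Stopped with orthophosphoric acid and spotted on P81. Compound at 10 µM; activity given as % remaining versus no-inhibitor control, duplicates. Kinases human full-length unless noted.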

The target of experiment [2] is Homeodomain-interacting protein kinase 2 (Homo sapiens) (UniProt Q9H2X6). The experiment is described as follows: Inhibition of HIPK2 assessed as residual enzyme activity at 10 uM relative to untreated control. The procedure, abridged: as §1
Sequence of Homeodomain-interacting protein kinase 2 (Homo sapiens) (Q9H2X6 whole entry, looked up): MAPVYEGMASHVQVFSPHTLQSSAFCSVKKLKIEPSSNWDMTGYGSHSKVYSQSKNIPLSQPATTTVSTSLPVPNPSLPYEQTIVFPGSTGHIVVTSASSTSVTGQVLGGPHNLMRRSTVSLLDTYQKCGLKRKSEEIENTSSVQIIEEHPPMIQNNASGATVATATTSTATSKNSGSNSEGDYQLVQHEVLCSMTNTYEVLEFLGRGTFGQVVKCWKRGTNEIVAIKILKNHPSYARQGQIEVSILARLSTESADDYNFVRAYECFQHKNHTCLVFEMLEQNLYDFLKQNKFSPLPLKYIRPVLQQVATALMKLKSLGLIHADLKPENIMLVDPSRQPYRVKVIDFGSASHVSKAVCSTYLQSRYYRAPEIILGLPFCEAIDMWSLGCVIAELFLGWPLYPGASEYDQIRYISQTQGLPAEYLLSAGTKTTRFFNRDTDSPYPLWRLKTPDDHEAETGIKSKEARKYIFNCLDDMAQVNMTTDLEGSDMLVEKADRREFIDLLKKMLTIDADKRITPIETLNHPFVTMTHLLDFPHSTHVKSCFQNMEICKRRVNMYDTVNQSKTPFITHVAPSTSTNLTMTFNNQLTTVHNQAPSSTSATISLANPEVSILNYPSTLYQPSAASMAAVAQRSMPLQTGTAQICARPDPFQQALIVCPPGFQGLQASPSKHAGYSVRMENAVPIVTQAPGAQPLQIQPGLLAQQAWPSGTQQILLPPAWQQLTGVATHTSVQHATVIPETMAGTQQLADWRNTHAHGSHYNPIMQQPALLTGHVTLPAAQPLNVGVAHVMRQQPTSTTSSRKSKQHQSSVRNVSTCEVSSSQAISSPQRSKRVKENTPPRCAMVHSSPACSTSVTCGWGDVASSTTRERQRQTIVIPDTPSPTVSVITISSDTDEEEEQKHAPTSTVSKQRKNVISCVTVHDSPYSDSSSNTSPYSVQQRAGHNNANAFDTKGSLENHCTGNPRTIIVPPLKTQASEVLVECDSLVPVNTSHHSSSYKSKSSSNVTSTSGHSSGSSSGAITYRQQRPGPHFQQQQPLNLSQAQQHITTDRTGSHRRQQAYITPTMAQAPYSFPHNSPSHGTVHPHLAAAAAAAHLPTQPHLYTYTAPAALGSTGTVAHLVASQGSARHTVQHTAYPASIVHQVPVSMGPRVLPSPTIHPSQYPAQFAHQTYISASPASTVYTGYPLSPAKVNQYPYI
Experiment [3] in a line: Inhibition of PKA assessed as residual enzyme activity at 10 uM relative to untreated control. The procedure, abridged:
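PKA (5-20 m-units) was assayed in 8 mM Mops pH 7.5 and 0.2 mM EDTA, with LRRASLG at 300 µM and [γ-33P]ATP at 20 µM plus 10 mM Mg acetate, 30 min at 21 °C, then P81 filter capture. Compound at 10 µM; % residual activity versus uninhibited control, duplicates.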

The target of experiment [4] is MAP kinase-interacting serine/threonine-protein kinase 1 (Homo sapiens) (UniProt Q9BUB5). The experiment is described as follows: Inhibition of MNK1 assessed as residual enzyme activity at 10 uM relative to untreated control. The procedure, abridged: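 Assayed with [γ-33P]ATP at 50 µM and 10 mM Mg acetate in 50 mM Tris/HCl pH 7.5, 0.1 mM EGTA, 0.1% 2-mercaptoethanol, 30 min, 21 °C. Phosphoric acid stop, P81 filter capture. ERK2 and Lck are mouse; AMPK is rat. 10 µM compound; % activity remaining relative to control without inhibitor, duplicates.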
Sequence of MAP kinase-interacting serine/threonine-protein kinase 1 (Homo sapiens) (Q9BUB5 whole entry, looked up): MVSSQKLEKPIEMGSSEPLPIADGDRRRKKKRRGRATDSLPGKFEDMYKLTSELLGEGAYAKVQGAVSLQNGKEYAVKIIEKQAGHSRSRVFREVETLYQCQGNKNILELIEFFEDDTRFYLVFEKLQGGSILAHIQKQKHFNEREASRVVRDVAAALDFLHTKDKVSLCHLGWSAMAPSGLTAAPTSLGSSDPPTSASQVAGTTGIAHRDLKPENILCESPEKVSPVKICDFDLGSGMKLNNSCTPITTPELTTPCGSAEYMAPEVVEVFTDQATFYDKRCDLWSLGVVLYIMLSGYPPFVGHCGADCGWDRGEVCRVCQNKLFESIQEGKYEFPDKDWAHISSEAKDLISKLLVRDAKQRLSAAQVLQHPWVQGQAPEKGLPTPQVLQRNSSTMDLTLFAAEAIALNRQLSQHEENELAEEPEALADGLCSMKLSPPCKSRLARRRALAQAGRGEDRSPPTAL

Experiment [5] addresses MAP kinase-activated protein kinase 3 (Homo sapiens) (UniProt Q16644). Description: Inhibition of MAPKAPK3 assessed as residual enzyme activity at 10 uM relative to untreated control. The procedure, abridged: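 Kinases of human origin, except CK1δ, which is rat. Run in 50 mM Tris/HCl pH 7.5, 0.1 mM EGTA, 0.1% 2-mercaptoethanol and 10 mM Mg acetate, with [γ-33P]ATP at 20 µM, 30 min at 21 °C. Acid-stopped and captured on P81 filters. Compound tested at 10 µM; residual % of uninhibited control, duplicate determinations.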

In experiment [6] the target is Serine/threonine-protein kinase PLK1 (Homo sapiens) (UniProt P53350). Description: Inhibition of PLK1 assessed as residual enzyme activity at 10 uM relative to untreated control. The procedure, abridged:
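30 min at 21 °C in the presence of 10 µM inhibitor. Incorporation read after P81 filter capture. Reported as % activity remaining relative to control, duplicates.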

In experiment [7] the target is T2, Eukaryotic elongation factor 2 kinase (Homo sapiens) (UniProt O00418).
T2 sequence (whole entry): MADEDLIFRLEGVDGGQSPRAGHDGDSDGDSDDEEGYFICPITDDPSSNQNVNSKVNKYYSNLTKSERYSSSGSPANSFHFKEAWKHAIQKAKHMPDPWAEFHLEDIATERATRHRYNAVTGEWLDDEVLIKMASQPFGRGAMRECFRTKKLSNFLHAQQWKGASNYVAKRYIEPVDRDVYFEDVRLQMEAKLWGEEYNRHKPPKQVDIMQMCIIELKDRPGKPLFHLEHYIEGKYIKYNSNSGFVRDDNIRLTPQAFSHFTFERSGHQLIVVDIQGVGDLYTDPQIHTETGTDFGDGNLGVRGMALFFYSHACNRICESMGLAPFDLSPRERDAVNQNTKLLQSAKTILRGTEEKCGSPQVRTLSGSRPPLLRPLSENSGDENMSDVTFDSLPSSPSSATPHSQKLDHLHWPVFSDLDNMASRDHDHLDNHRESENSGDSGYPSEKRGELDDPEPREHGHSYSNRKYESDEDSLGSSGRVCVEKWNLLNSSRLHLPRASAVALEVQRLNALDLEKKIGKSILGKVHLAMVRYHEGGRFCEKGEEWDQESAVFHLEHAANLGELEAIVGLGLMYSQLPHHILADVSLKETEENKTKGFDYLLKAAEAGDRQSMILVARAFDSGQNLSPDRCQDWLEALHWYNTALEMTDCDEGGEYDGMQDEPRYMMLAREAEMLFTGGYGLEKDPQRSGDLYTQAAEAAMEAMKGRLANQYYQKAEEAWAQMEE
Description: Inhibition of EF2K assessed as residual enzyme activity at 10 uM relative to untreated control.

The next experiment deals with ERK2 (Mus musculus). Description: Inhibition of ERK2 assessed as residual enzyme activity at 10 uM relative to untreated control.

The results in this text go back to ChEMBL document CHEMBL1154186, “Synthesis, kinase inhibitory potencies, and in vitro antiproliferative evaluation of new Pim kinase inhibitors” (J Med Chem, 2009).

Sequence of Serine/threonine-protein kinase PLK1 (Homo sapiens) (P53350 whole entry): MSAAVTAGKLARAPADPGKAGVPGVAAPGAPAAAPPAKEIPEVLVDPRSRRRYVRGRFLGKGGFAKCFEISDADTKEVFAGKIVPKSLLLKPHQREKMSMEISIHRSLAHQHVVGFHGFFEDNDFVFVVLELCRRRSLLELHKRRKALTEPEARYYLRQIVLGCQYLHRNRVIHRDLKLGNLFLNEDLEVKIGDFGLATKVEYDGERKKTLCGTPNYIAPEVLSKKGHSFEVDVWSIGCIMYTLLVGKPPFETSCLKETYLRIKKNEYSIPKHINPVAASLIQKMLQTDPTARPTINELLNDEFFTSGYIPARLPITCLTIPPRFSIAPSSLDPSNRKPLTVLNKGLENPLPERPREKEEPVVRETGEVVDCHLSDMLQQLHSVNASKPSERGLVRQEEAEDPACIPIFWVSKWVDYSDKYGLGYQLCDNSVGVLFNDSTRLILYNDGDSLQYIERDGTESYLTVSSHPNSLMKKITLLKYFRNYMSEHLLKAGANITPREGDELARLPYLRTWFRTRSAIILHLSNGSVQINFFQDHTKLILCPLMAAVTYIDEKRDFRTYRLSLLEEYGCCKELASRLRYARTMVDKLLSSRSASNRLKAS
Sequence of MAP kinase-activated protein kinase 3 (Homo sapiens) (Q16644 whole entry, looked up): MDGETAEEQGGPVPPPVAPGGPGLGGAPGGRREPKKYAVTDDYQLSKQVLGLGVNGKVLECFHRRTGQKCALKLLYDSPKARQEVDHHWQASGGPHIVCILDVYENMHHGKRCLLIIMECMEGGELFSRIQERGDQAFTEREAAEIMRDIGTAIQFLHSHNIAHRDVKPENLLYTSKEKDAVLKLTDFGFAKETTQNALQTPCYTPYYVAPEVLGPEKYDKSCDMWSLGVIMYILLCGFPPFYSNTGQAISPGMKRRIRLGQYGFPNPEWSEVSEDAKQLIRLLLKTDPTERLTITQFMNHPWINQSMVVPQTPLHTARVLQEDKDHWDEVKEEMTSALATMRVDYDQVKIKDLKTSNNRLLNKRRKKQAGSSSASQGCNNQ

As for `c1ccc2c(c1)[nH]c1c3cc[nH]c3ccc21`, the Activity in experiment [1] was found to be 47%; in experiment [2], 72%; in experiment [3], 96%; in experiment [4], 101%; in experiment [5], 88%; in experiment [6], 105%. In addition, the Activity came to 92% in experiment [7] and 100% with ERK2 (Mus musculus).
Take `O=Cc1c[nH]c2ccc3c4ccccc4[nH]c3c12`: the Activity turned out to be 112% in experiment [1]; 95% in experiment [2]; 83% in experiment [3]; 106% in experiment [4]; 90% in experiment [5]; 106% in experiment [6]. Further, the Activity was determined as 105% in experiment [7] and 94% in the experiment on ERK2 (Mus musculus).
For the molecule `c1ccc2c(c1)[nH]c1c2ccc2cc[nH]c21`, the Activity in experiment [1] was determined as 55%; in experiment [2], 59%; in experiment [3] it was 95%; in experiment [4], 69%; in experiment [5], 89%; in experiment [6] it was 111%. Moreover, the Activity in experiment [7] came to 101%; in the experiment on ERK2 (Mus musculus), 94%.
On to `O=Cc1c[nH]c2c1ccc1c3ccccc3[nH]c12`, for which the Activity amounted to 20% in experiment [1]; 60% in experiment [3]; 27% in experiment [4]; 69% in experiment [5]; 91% in experiment [6]; 90% in experiment [7].
